system: CCRF-CEM; experiment: Growth inhibition of human CCRF-CEM cells assessed as cell growth at 10 uM incubated for 48 hrs by sulforhodamine B assay relative to control; format: functional; settings: read-out: Activity
How it was run: (§1)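 NCI Developmental Therapeutics Program NCI60 panel. Compounds that were active in the 10 µM one-dose screen went on to dose–response testing. Growth at each concentration is expressed relative to untreated control (100%). GI50 (concentration giving 50% of maximal inhibition of proliferation) and TGI (concentration giving total growth inhibition) were derived from the curves.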

Row | Compound | growth at 10 µM
1 | O=S(=O)(c1ccccc1)n1ccc(-c2ccc3c(c2)CCO3)n1 | 76.7%

system: HL-60(TB); experiment: Growth inhibition of human HL-60(TB) cells assessed as cell growth at 10 uM incubated for 48 hrs by sulforhodamine B assay relative to control; format: functional; settings: read-out: Activity
How it was run: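 Screened by the NCI Developmental Therapeutics Program on its panel of 60 human tumour cell lines. Compounds were first tested at a single 10 µM dose, and compounds active there went to dose-response curves. Growth is expressed relative to untreated control (100%). GI50 (50% of maximal proliferation inhibition) and TGI (total growth inhibition) were derived from the dose-response data.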

Row | Compound | growth at 10 µM
2 | O=S(=O)(c1ccccc1)n1ccc(-c2ccc3c(c2)CCO3)n1 | 109%

system: MOLT-4; experiment: Growth inhibition of human MOLT-4 cells assessed as cell growth at 10 uM incubated for 48 hrs by sulforhodamine B assay relative to control; format: functional; settings: read-out: Activity
How it was run: (§2)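 Submitted to the NCI Developmental Therapeutics Program for the NCI60 human tumour cell line panel. First screen at a single 10 µM concentration. Read-out is growth relative to untreated control cells set at 100%.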

Row | Compound | growth at 10 µM
3 | O=S(=O)(c1ccccc1)n1ccc(-c2ccc3c(c2)CCO3)n1 | 85.6%

system: A549; experiment: Growth inhibition of human A549/ATCC cells assessed as cell growth at 10 uM incubated for 48 hrs by sulforhodamine B assay relative to control; format: functional; settings: read-out: Activity; how it was run: as §1

Row | Compound | growth at 10 µM
4 | O=S(=O)(c1ccccc1)n1ccc(-c2ccc3c(c2)CCO3)n1 | 78.8%

system: HOP-62; experiment: Growth inhibition of human HOP-62 cells assessed as cell growth at 10 uM incubated for 48 hrs by sulforhodamine B assay relative to control; format: functional; settings: read-out: Activity; how it was run: as §2

Row | Compound | growth at 10 µM
5 | O=S(=O)(c1ccccc1)n1ccc(-c2ccc3c(c2)CCO3)n1 | 98.8%

system: HOP-92; experiment: Growth inhibition of human HOP-92 cells assessed as cell growth at 10 uM incubated for 48 hrs by sulforhodamine B assay relative to control; format: functional; settings: read-out: Activity; how it was run: as §2

Row | Compound | growth at 10 µM
6 | O=S(=O)(c1ccccc1)n1ccc(-c2ccc3c(c2)CCO3)n1 | 41.8%

system: NCI-H226; experiment: Growth inhibition of human NCI-H226 cells assessed as cell growth at 10 uM incubated for 48 hrs by sulforhodamine B assay relative to control; format: functional; settings: read-out: Activity; how it was run: as §2

Row | Compound | growth at 10 µM
7 | O=S(=O)(c1ccccc1)n1ccc(-c2ccc3c(c2)CCO3)n1 | 64.6%

system: NCI-H322M; experiment: Growth inhibition of human NCI-H322M cells assessed as cell growth at 10 uM incubated for 48 hrs by sulforhodamine B assay relative to control; format: functional; settings: read-out: Activity; how it was run: as §2

Row | Compound | growth at 10 µM
8 | O=S(=O)(c1ccccc1)n1ccc(-c2ccc3c(c2)CCO3)n1 | 91.4%

system: NCI-H460; experiment: Growth inhibition of human NCI-H460 cells assessed as cell growth at 10 uM incubated for 48 hrs by sulforhodamine B assay relative to control; format: functional; settings: read-out: Activity; how it was run: as §2

Row | Compound | growth at 10 µM
9 | O=S(=O)(c1ccccc1)n1ccc(-c2ccc3c(c2)CCO3)n1 | 87.3%

system: HCT-116; experiment: Growth inhibition of human HCT-116 cells assessed as cell growth at 10 uM incubated for 48 hrs by sulforhodamine B assay relative to control; format: functional; settings: read-out: Activity; how it was run: as §2

Row | Compound | growth at 10 µM
10 | O=S(=O)(c1ccccc1)n1ccc(-c2ccc3c(c2)CCO3)n1 | 89.1%

system: HCT-15; experiment: Growth inhibition of human HCT-15 cells assessed as cell growth at 10 uM incubated for 48 hrs by sulforhodamine B assay relative to control; format: functional; settings: read-out: Activity; how it was run: as §2

Row | Compound | growth at 10 µM
11 | O=S(=O)(c1ccccc1)n1ccc(-c2ccc3c(c2)CCO3)n1 | 92.8%

system: KM12; experiment: Growth inhibition of human KM12 cells assessed as cell growth at 10 uM incubated for 48 hrs by sulforhodamine B assay relative to control; format: functional; settings: read-out: Activity; how it was run: as §2

Row | Compound | growth at 10 µM
12 | O=S(=O)(c1ccccc1)n1ccc(-c2ccc3c(c2)CCO3)n1 | 91.9%

system: SF-295; experiment: Growth inhibition of human SF-295 cells assessed as cell growth at 10 uM incubated for 48 hrs by sulforhodamine B assay relative to control; format: functional; settings: read-out: Activity
How it was run: (§3)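 Run by the NCI Developmental Therapeutics Program as part of its 60-line human tumour panel. Each compound tested at a single 10 µM dose. Growth expressed as % relative to untreated control cells (100%).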

Row | Compound | growth at 10 µM
13 | O=S(=O)(c1ccccc1)n1ccc(-c2ccc3c(c2)CCO3)n1 | 83.3%

system: SF-539; experiment: Growth inhibition of human SF-539 cells assessed as cell growth at 10 uM incubated for 48 hrs by sulforhodamine B assay relative to control; format: functional; settings: read-out: Activity; how it was run: as §3

Row | Compound | growth at 10 µM
14 | O=S(=O)(c1ccccc1)n1ccc(-c2ccc3c(c2)CCO3)n1 | 86.7%

system: SNB-75; experiment: Growth inhibition of human SNB-75 cells assessed as cell growth at 10 uM incubated for 48 hrs by sulforhodamine B assay relative to control; format: functional; settings: read-out: Activity; how it was run: as §3

Row | Compound | growth at 10 µM
15 | O=S(=O)(c1ccccc1)n1ccc(-c2ccc3c(c2)CCO3)n1 | 76.2%

system: U-251; experiment: Growth inhibition of human U-251 cells assessed as cell growth at 10 uM incubated for 48 hrs by sulforhodamine B assay relative to control; format: functional; settings: read-out: Activity; how it was run: as §3

Row | Compound | growth at 10 µM
16 | O=S(=O)(c1ccccc1)n1ccc(-c2ccc3c(c2)CCO3)n1 | 73.6%

system: Malme-3M; experiment: Growth inhibition of human Malme-3M cells assessed as cell growth at 10 uM incubated for 48 hrs by sulforhodamine B assay relative to control; format: functional; settings: read-out: Activity; how it was run: as §2

Row | Compound | growth at 10 µM
17 | O=S(=O)(c1ccccc1)n1ccc(-c2ccc3c(c2)CCO3)n1 | 94%

system: M14; experiment: Growth inhibition of human M14 cells assessed as cell growth at 10 uM incubated for 48 hrs by sulforhodamine B assay relative to control; format: functional; settings: read-out: Activity; how it was run: as §2

Row | Compound | growth at 10 µM
18 | O=S(=O)(c1ccccc1)n1ccc(-c2ccc3c(c2)CCO3)n1 | 101%

system: MDA-MB-435; experiment: Growth inhibition of human MDA-MB-435 cells assessed as cell growth at 10 uM incubated for 48 hrs by sulforhodamine B assay relative to control; format: functional; settings: read-out: Activity; how it was run: as §2

Row | Compound | growth at 10 µM
19 | O=S(=O)(c1ccccc1)n1ccc(-c2ccc3c(c2)CCO3)n1 | 104%

system: SK-MEL-28; experiment: Growth inhibition of human SK-MEL-28 cells assessed as cell growth at 10 uM incubated for 48 hrs by sulforhodamine B assay relative to control; format: functional; settings: read-out: Activity; how it was run: as §3

Row | Compound | growth at 10 µM
20 | O=S(=O)(c1ccccc1)n1ccc(-c2ccc3c(c2)CCO3)n1 | 86.2%

system: SK-MEL-5; experiment: Growth inhibition of human SK-MEL-5 cells assessed as cell growth at 10 uM incubated for 48 hrs by sulforhodamine B assay relative to control; format: functional; settings: read-out: Activity; how it was run: as §3

Row | Compound | growth at 10 µM
21 | O=S(=O)(c1ccccc1)n1ccc(-c2ccc3c(c2)CCO3)n1 | 70.2%

system: UACC-257; experiment: Growth inhibition of human UACC-257 cells assessed as cell growth at 10 uM incubated for 48 hrs by sulforhodamine B assay relative to control; format: functional; settings: read-out: Activity; how it was run: as §3

Row | Compound | growth at 10 µM
22 | O=S(=O)(c1ccccc1)n1ccc(-c2ccc3c(c2)CCO3)n1 | 79.9%

system: UACC-62; experiment: Growth inhibition of human UACC-62 cells assessed as cell growth at 10 uM incubated for 48 hrs by sulforhodamine B assay relative to control; format: functional; settings: read-out: Activity; how it was run: as §3

Row | Compound | growth at 10 µM
23 | O=S(=O)(c1ccccc1)n1ccc(-c2ccc3c(c2)CCO3)n1 | 73.1%

system: IGROV-1; experiment: Growth inhibition of human IGROV-1 cells assessed as cell growth at 10 uM incubated for 48 hrs by sulforhodamine B assay relative to control; format: functional; settings: read-out: Activity; how it was run: as §2

Row | Compound | growth at 10 µM
24 | O=S(=O)(c1ccccc1)n1ccc(-c2ccc3c(c2)CCO3)n1 | 75.7%

system: OVCAR-5; experiment: Growth inhibition of human OVCAR-5 cells assessed as cell growth at 10 uM incubated for 48 hrs by sulforhodamine B assay relative to control; format: functional; settings: read-out: Activity; how it was run: as §3

Row | Compound | growth at 10 µM
25 | O=S(=O)(c1ccccc1)n1ccc(-c2ccc3c(c2)CCO3)n1 | 103%

system: NCI/ADR-RES; experiment: Growth inhibition of human NCI/ADR-RES cells assessed as cell growth at 10 uM incubated for 48 hrs by sulforhodamine B assay relative to control; format: functional; settings: read-out: Activity; how it was run: as §2

Row | Compound | growth at 10 µM
26 | O=S(=O)(c1ccccc1)n1ccc(-c2ccc3c(c2)CCO3)n1 | 76%

system: A498; experiment: Growth inhibition of human A498 cells assessed as cell growth at 10 uM incubated for 48 hrs by sulforhodamine B assay relative to control; format: functional; settings: read-out: Activity; how it was run: as §1

Row | Compound | growth at 10 µM
27 | O=S(=O)(c1ccccc1)n1ccc(-c2ccc3c(c2)CCO3)n1 | 71.2%

system: RXF 393; experiment: Growth inhibition of human RXF 393 cells assessed as cell growth at 10 uM incubated for 48 hrs by sulforhodamine B assay relative to control; format: functional; settings: read-out: Activity; how it was run: as §3

Row | Compound | growth at 10 µM
28 | O=S(=O)(c1ccccc1)n1ccc(-c2ccc3c(c2)CCO3)n1 | 82.9%

system: SN12C; experiment: Growth inhibition of human SN12C cells assessed as cell growth at 10 uM incubated for 48 hrs by sulforhodamine B assay relative to control; format: functional; settings: read-out: Activity; how it was run: as §3

Row | Compound | growth at 10 µM
29 | O=S(=O)(c1ccccc1)n1ccc(-c2ccc3c(c2)CCO3)n1 | 67.9%

system: UO-31; experiment: Growth inhibition of human UO-31 cells assessed as cell growth at 10 uM incubated for 48 hrs by sulforhodamine B assay relative to control; format: functional; settings: read-out: Activity; how it was run: as §3

Row | Compound | growth at 10 µM
30 | O=S(=O)(c1ccccc1)n1ccc(-c2ccc3c(c2)CCO3)n1 | 51%

system: PC-3; experiment: Growth inhibition of human PC-3 cells assessed as cell growth at 10 uM incubated for 48 hrs by sulforhodamine B assay relative to control; format: functional; settings: read-out: Activity; how it was run: as §3

Row | Compound | growth at 10 µM
31 | O=S(=O)(c1ccccc1)n1ccc(-c2ccc3c(c2)CCO3)n1 | 84.2%

system: Hs-578T; experiment: Growth inhibition of human Hs-578T cells assessed as cell growth at 10 uM incubated for 48 hrs by sulforhodamine B assay relative to control; format: functional; settings: read-out: Activity; how it was run: as §2

Row | Compound | growth at 10 µM
32 | O=S(=O)(c1ccccc1)n1ccc(-c2ccc3c(c2)CCO3)n1 | 102%

system: MDA-MB-468; experiment: Growth inhibition of human MDA-MB-468 cells assessed as cell growth at 10 uM incubated for 48 hrs by sulforhodamine B assay relative to control; format: functional; settings: read-out: Activity; how it was run: as §2

Row | Compound | growth at 10 µM
33 | O=S(=O)(c1ccccc1)n1ccc(-c2ccc3c(c2)CCO3)n1 | 42.4%
